Laboratory results from the EternaBench riboswitch data.

Test system: MS2 coat protein
Experiment: apparent Kd, MS2 coat protein; higher = weaker binding; RNA-MaP array; FMN 200 µM where present
Summary of the method: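 Green signal from SNAP-549-labelled MS2 coat protein was normalised to red-channel RNA signal and to the median Fmax of control clusters. The protein was titrated from 0.7 or 1.5 nM, doubling to 3 µM, without and then with constant ligand, over designs transcribed by stalled E. coli RNA polymerase on Illumina sequencing-chip clusters, in 100 mM Tris-HCl pH 7.5, 80 mM KCl, 4 mM MgCl2, BSA, DTT, yeast tRNA and Tween-20. The apparent Kd is the median of filtered per-cluster binding-curve fits.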

[1] = designed as: ON switch for flavin mononucleotide, no ligand
[2] = ligand present: flavin mononucleotide, designed as: ON switch for flavin mononucleotide
[3] = designed as: OFF switch for flavin mononucleotide, no ligand
[4] = ligand present: flavin mononucleotide, designed as: OFF switch for flavin mononucleotide

Sequence	apparent Kd [1] [nM]	apparent Kd [2] [nM]	apparent Kd [3] [nM]	apparent Kd [4] [nM]
GGAUGAGCAAUAGGAUAUGCUGGGAUUGAAUGGGUAGAAGGAUUUCUAGUGGGAAAGACAUGAGGAUCACCCAUGUCGCGGACC	25.2	26.6	–	–
AUCAGCUCGUAAGGAUAUACGUCACUGCGUCAGCAGUGUGGUAAGAUCACAUGAGGAUCACCCAUGUAGAAGGGACGAGCUGAU	–	–	15.6	142
GCCGGGUAGGCAGGAUAUCCUCGCGCAAACACAUGAGGAUCACCCAUGUACACAAAACGUGAUAUGGAGAAGGGCCAACCCACG	24.1	5.8	–	–
AGCACGAAAGUGCAACGAUGUACGAGAAGGACAUGAGGAUCACCCAUGUCGCUGUAACAGCACAUGUAGGAUAUCGUACAUCGA	–	–	12.9	15.2
GUAGUGUAGUGAGGAUAUACGAGAUCGAUAGAUCGGCGAUCCAAUAAUACAUGAGGAUCACCCAUGUAGAAGGCACUUCACUAC	–	–	7.26	98.8
GGAUCGAUGUAGAAGGCUGUCCUAAAAUAGGACAGAGGAUAUACAUGAGGAUCACCCAUGUACUCCUUUAAAAUGAUCCAAAUA	–	–	5.53	10.3
CACAAGUAUAACGAUUUCAAGGCACAGGAUAUGAGUGUGCACAUGAGGAUCACCCAUGUUAUAACUUAGAAGGGUGACCAUCGC	402	433	–	–
GGAUCGUAUGUGAGGAUAUACCACUGGAUACAGUGGUAGAAGGCACAUGAGGAUCACCCAUGUCCUAUCGAUCC	–	–	146	196
AACGAUCUAGGAUAUACAUGAGGAUCACCCAUGUAAGAGCCCGAACCGGGCUCCCUCUGUAGAAGGAGGUCAAA	–	–	32.7	40.3
UUGUACGUCGUAGGAUAUGUAGGAUAUUCCUACAUGAGGAUCACCCAUGUUGACAUGGAAGAAGGACAGAAGGACGAUGUCCAU	429	7.83	–	–
GGGUACAUCGGAGGAUAUCAUGUAAAUACAUGAGGAUCACCCAUGUCGAUGGAGACAUCGGAAAUUGAGAAGGCCGAUGUACCG	16.9	4.87	–	–
CCUCCCUGAGGAUAUCCAUCCUCAUACAUGAGGAUCACCCAUGUUCAUCCGUGGCUACCCGGAGAAGGCAGCUCUG	–	–	321	290
UUCAGCUCGACAGGAUAUACAUCACUGCUUCGGCAGUGUAUCUUAAUAACAUGAGGAUCACCCAUGUAGAAGGGUCGAGCUGAA	–	–	17.9	31.4
GGGUACAUGGGAGGAUAUCCUCAAGAGACAUGAGGAUCACCCAUGUAUUAUAAGCCUAAUGGCAUGGAGAAGGCCCAUGUACCG	397	69.7	–	–
AGCUAGUCAGGAUAUACAUGAGGAUCACCCAUGUAAACUUUUAGUUUAAUUUGAAUGUGUAGAAGGGACAUAAA	–	–	21.7	24.1
UUUAUGUCAGGAUAUGAGUAGUAGAACAAUAGUACUACUACUCAGAAGGGACAUGAGGAUCACCCAUGUGCCUC	–	–	35.2	291
AAGGUGAGAGGAUAUACAUGAGGAUCACCCAUGUGUCGGCCCUCCACAUAUGCCUUGUGUAGAAGGCUCCCGAG	–	–	14.6	22.3
AGUUGAAAUACAGGAUAUAUAUUAUUUUUAUUUAUAGAAGGGUAAUCACAUGAGGAUCACCCAUGUAUAUACGAGGAAGAAGAG	292	263	–	–
UCGUAUACACAAGGAUAUCGAUGGCUUGUAGAUCCUACAUGAGGAUCACCCAUGUUUUUAUAUUGUGAGAAGGUGUAGUGUCGU	1320	1210	–	–
GGAGGACAUGAGGAUCACCCAUGUGGAUGGGCGCUAGGAUAUGCGUGCGGGAAGAGUGGAGCAGAAGGAGUGGGUU	48.3	42.2	–	–
GAAAAGGUAGGAUAUACGAAAAAAAAGGGUAGAAAAAAAACACAUGAGGAUCACCCAUGUAGAAGGACCAAAAG	–	–	31.9	94.1
GAGUGGUAGAGAGGAUAUGCAUUGUUAUUAAAUGCAGAAGGUUUUAACAUGAGGAUCACCCAUGUAGGACUAUUCCUGUGUUUC	15.5	13.6	–	–
UUUUAACAUGAGGAUCACCCAUGUGAGGAUAUCGAAAUUUAUAUUAAUAUUAUUAAAUCGAGAAGGCACAUUUU	–	–	102	97.4
AAGUUUAACGAAGGAUAUGGUUACAUGAGGAUCACCCAUGUAAUGGUUGUGAUAUUGAUUAAGUUCCAGAAGGUCGUAUACAUA	–	–	109	301

Sequence	apparent Kd [1] [nM]	apparent Kd [2] [nM]	apparent Kd [3] [nM]	apparent Kd [4] [nM]
GCCACGGGAGGAUAUCGCGGAGGCUACAUGAGGAUCACCCAUGUCUGGUCUUCGUGCUCCCGAGAAGGCCCGUCAG	–	–	14	32.9
CCCUAGGUAGGAUAUACUUGGGCUCGGCUGAUGUGCCUAAAACAUGAGGAUCACCCAUGUAGAAGGACUAAGGC	–	–	12.4	10.8
AAUUAAUUAAUUAAGUACAUGAGGAUCACCCAUGUAAGUGAUCAGGAUAUCAGCUCGAUUAGAGCUGAGAAGGGAUCCAUGUAC	531	303	–	–
GGAUAGGACAGAGGAUAUACGUGAUAGAGAUACUAGCAAAAUUUCCUCACAUGAGGAUCACCCAUGUAGAAGGCUGUCCUAUCG	–	–	310	115
CGGUGACGUGUAGGAUAUGGAGAUGGGUUUUGGCCAGAAGGACAUGAGGAUCACCCAUGUGGUAGAGGGUUGGCGGCUGCCCGU	–	–	16.7	18.7
CACUGCAAUGUAGGAUAUCGACUGGAUAACAGUCGAGAAGGACAUGAGGAUCACCCAUGUACUAUGAGUGAAUAAUAAGCAGUG	–	–	89	950
GUGUGCUGAGGAUAUACAGAGGAAGAUAAGAUAAGAUAAUCACAUGAGGAUCACCCAUGUAGAAGGCAGAGUGU	–	–	23.7	35.5
CGUGCUUAUGUAGGAUAUGGUUAUCUAUGUCUAGUUACUAGACAUAGAUAACCAGAAGGACAUGAGGAUCACCCAUGUAGCACG	–	–	14.6	25.8
UCACGGGACUAAGGAUAUAUGUGUACCAUUUUCAUAGAAGGUAGAAUGUUUGAUCAUAAACUAAACAUGAGGAUCACCCAUGUU	–	–	27	25.1
CUCAUGUGAGGAUAUGUGAUCAACCUUCUAUAUAGAUGAUUACAGAAGGCACAUGAGGAUCACCCAUGUAGAUC	–	–	23.4	18.3
GGUACUCAAAGAGUACCAAUACGAACAUGAGGAUCACCCAUGUAGGAUAUGCUACUCAAAGAGUAGCAGAAGGACGUGUACCUU	–	–	24.7	54
UGAGCCUCGUGAGGAUAUACAUGAGGAUCACCCAUGUAAUAAAGUGAACGGAGGAAACUCCGAAUGUAGAAGGCACGAGGCUUA	–	–	18.7	146
GGGAUUAAGGCAGGAUAUCCGGGUUGGCCUCGACAUGAGGAUCACCCAUGUGGAGAAGGGCCGACUGCUCGAAAGGCGGUCAAG	–	–	214	67.4
AUCAGCUCGUCAGGAUAUACGUCACUGCGUCAGCAAUGUGGUAAGAUCACAUGAGGAUCACCCAUGUAGAAGGGACGAGCUGAU	–	–	29.9	289
GGUAGAAACAUUAACAUGAGGAUCACCCAUGUCAAAAGAAAUGAGGAUAUCGUCUACAAUGUAUAUGAGAAGGCAUGGUCUGCC	20.2	14.6	–	–
GGGUACAUAGGAGGAUAUCAUGUAAAUACAUGAGGAUCACCCAUGUCGAUGGAGACAUCGGAGAUUGAGAAGGCCGAUGUACCG	240	10.6	–	–
UCGCUCCGUGUAGGAUAUCGCCGUUCUAUUCGGCGAGAAGGACAUGAGGAUCACCCAUGUAUGUUAUUAUCACGCGUGGCGCAA	–	–	16	19.1
UGGAUGUAGGAGAAGGAGGACUUCAUGAGGAUCACCCAUGUGUUAGGACUUAGGAUAUUUGACAACAUGAGGAUCACCCAUGUG	60	52.7	–	–
AAGUCUGGACGAGGAUAUCAGCUGUAACUGGCGUCAACAUGAGGAUCACCCAUGUUGCUAUAGGGUGAGAAGGCGUUUGGGCAA	24.1	19.5	–	–
AAAAAGCGAGGAUAUACAUGAGGAUCACCCAUGUAAAAAAAAAGAGAUGAAACAUCAUGUAGAAGGCGCAAAAA	–	–	211	134
UUCAGCUCGUGAGGAUAUACAUGUGCUGGAAACAGCAUUAAAUAAUUCACAUGAGGAUCACCCAUGUAGAAGGCACGAGCUGAG	–	–	17	34.4
AUAUAUAUAAGGUAGGAUAUACUAAAGUAAACAUGAGGAUCACCCAUGUAAAGAAAGAAACUCAUGUAGAAGGACCAUAUAUAUAU	171	36.5	–	–
GAGACUACCGAGAAGGGCAUAUUAAGACUCUUCGUACUACGCCUAGACAUGAGGAUCACCCAUGUGCAGGAUAUCGAGCGGCUC	–	–	6.38	6.05
CGUUAAUAUCGAGGAUAUGUCUAGACACAUGAGGAUCACCCAUGUAUGUGUAUAGAAGGCGAUAUUAACAGCAUGUUACAUGCU	41	16.7	–	–
